Measured values taken from ChEMBL document CHEMBL1134517, “Amphiphilic anionic analogues of galactosylceramide: synthesis, anti-HIV-1 activity, and gp120 binding” (J Med Chem, 2001).

Columns and labels:
Settings in all cases: Homo sapiens
[1] = system: MT4; experiment: Anti-HIV-1 activity evaluated in vitro on MT-4 cells; format: functional, cell-based
In short: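 MT4 cells (RPMI, 10% fetal calf serum) infected with HIV-1 IIIB at a dose killing 90% of cells by day 5. Compounds in DPBS added after viral adsorption. Protection from the viral cytopathic effect read by MTT viability assay. IC50 derived from curves of protection percentage against drug concentration.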

[2] = system: MT4; experiment: Cytotoxicity was evaluated in vitro on MT-4 cells; format: functional
In short: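 Uninfected MT4 cells incubated 5 days at 37 °C with various concentrations of galactolipid in DPBS. Proliferation and viability read by colorimetric MTT assay.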

[3] = system: CEM-SS; experiment: Anti-HIV-1 activity evaluated in vitro on CEM-SS cells; format: functional, cell-based
In short: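 CEM-SS cells (RPMI, 10% fetal calf serum) infected with HIV-1 LAI grown in CEM-SS cells. Galactolipids in DPBS (or as phospholipid/cholesterol liposomes) added after viral adsorption. After 5 days, reverse transcriptase activity in supernatant measured, and inhibition calculated against untreated infected cells. IC50 taken from median-effect plot of dose-effect data. Triplicate per concentration, experiment repeated twice.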

[4] = system: CEM-SS; experiment: Cytotoxicity was evaluated in vitro on CEM-SS cells; format: functional

| Compound | IC50 [3] | IC50 [1] | CC50 [2] | CC50 [4] |
| --- | --- | --- | --- | --- |
| CCCCCCCCCCCCCC(=O)NC(CO[C@@H]1O[C@H](CO)[C@H](O)[C@H](O)[C@H]1O)C(=O)NCCO (stereo not given in full) | > 100 µM | > 100 µM | > 100 µM | > 100 µM |
| O=C(O)CCCCCCCCCCC(=O)N(CCCCCCCC(F)(F)C(F)(F)C(F)(F)C(F)(F)C(F)(F)C(F)(F)C(F)(F)C(F)(F)F)CCO[C@@H]1O[C@H](CO)[C@H](O)[C@H](O)[C@H]1O | > 18 µM | > 18 µM | > 18 µM | > 18 µM |
| CCCCCCCCCCCCCCNC(=O)C(CO[C@@H]1O[C@H](CO)[C@H](O)[C@H](O)[C@H]1O)NP(=O)(O)OC (stereo not given in full) | > 100 µM | > 100 µM | > 100 µM | > 100 µM |
| CCCCCCCCCCCCCCNC(=O)C(N)CO[C@@H]1O[C@H](CO)[C@H](O)[C@H](O)[C@H]1O (stereo not given in full) | 60 µM |  |  |  |
| O=C(O)CCCCCCCCCCCNC(=O)C(CO[C@@H]1O[C@H](CO)[C@H](O)[C@H](O)[C@H]1O)NC(=O)CCC(=O)O (stereo not given in full) | > 100 µM | > 100 µM | > 100 µM | > 100 µM |
| CCCCCCCCCCCCCCNC(=O)C(CO[C@@H]1O[C@H](CO)[C@H](O)[C@H](O)[C@H]1O)NC(=O)CCC(=O)O (stereo not given in full) | > 100 µM | > 100 µM | > 100 µM | > 100 µM |
| CCCCCCCCCCCCCCNC(=O)C(CO[C@@H]1O[C@H](CO)[C@H](O)[C@H](O)[C@H]1O)NC(=O)CCCCCCCCCCC(=O)O (stereo not given in full) | > 100 µM | > 100 µM | > 100 µM | > 100 µM |
| NC(CO[C@@H]1O[C@H](CO)[C@H](O)[C@H](O)[C@H]1O)C(=O)NCCCCCCCCCCCC(=O)O (stereo not given in full) | > 100 µM | > 100 µM | > 100 µM | > 100 µM |
| CCCCCCCCCCCCCC(=O)NCC(NC(=O)CCCCCCCCCCCCC)C(=O)NCCNC(=O)C(O)C(O)C(O[C@@H]1O[C@H](CO)[C@H](O)[C@H](O)[C@H]1O)C(O)CO (stereo not given in full) | > 100 µM | > 100 µM | > 100 µM | > 100 µM |

The next lines start with results.

| IC50 [3] | Compound | IC50 [1] | CC50 [2] | CC50 [4] |
| --- | --- | --- | --- | --- |
| 50 µM | CCCCCCCCCCCCCCNC(=O)C(CO[C@@H]1O[C@H](CO)[C@H](O)[C@H](O)[C@H]1O)NC(=O)CCC(=O)NCCS(=O)(=O)O (stereo not given in full) | > 100 µM | > 100 µM | > 100 µM |
| 10 µM | CCCCCCCCCCCCCC(=O)NC(CO[C@@H]1O[C@H](CO)[C@H](O)[C@H](O)[C@H]1O)C(=O)NCCOS(=O)(=O)O (stereo not given in full) | 20 µM | > 100 µM | > 100 µM |
| 20 µM | CCCCCCCCCCCCCC(=O)NC(CO[C@@H]1O[C@H](CO)[C@H](O)[C@H](O)[C@H]1O)C(=O)O (stereo not given in full) | > 100 µM | > 100 µM | > 100 µM |
| 40 µM | NC(CO[C@@H]1O[C@H](CO)[C@H](O)[C@H](O)[C@H]1O)C(=O)NCCCCCCCCCCCC(F)(F)C(F)(F)C(F)(F)C(F)(F)C(F)(F)C(F)(F)F (stereo not given in full) |  |  |  |
| 32 µM | CCCCCCCCCCCCCC(=O)NCC(NC(=O)CCCCCCCCCCCCC)C(=O)NCCN(CCNC(=O)C(O)C(O)C(O[C@@H]1O[C@H](CO)[C@H](O)[C@H](O)C1O)C(O)CO)CCNC(=O)C(O)C(O)C(O[C@@H]1O[C@H](CO)[C@H](O)[C@H](O)[C@H]1O)C(O)CO (stereo not given in full) | 33 µM | 38 µM | 44 µM |
